Laboratory results taken from PubChem BioAssay.
Inconclusive results are not listed. Calls of active or inactive are those of the source.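 How the source made its calls, unless noted: active means viability increase at or above a cutoff of the median across tested compounds plus 3 SD (cut at about 8.5% in these data, passing the limit was not always enough); inconclusive means some gains above the cutoff, reason not given; inactive means the rest.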

Tests used:
[1] = S. cerevisiae growth inhibition in permissive medium (OD615), pilot counter-assay for S. cerevisiae lifespan shortening project, permissive growth control (AID 705;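 active means growth inhibition above 25% in both replicates, a cutoff set 3 SD above the mean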); conditions: OD615, 24 h, at 10 µM, active compounds read high
How it was run: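 assay system = Saccharomyces cerevisiae strain carrying genetically modified DeaD replicative-lifespan system | medium = SC raffinose/galactose permissive medium | dosing = 10 µM single dose, 0.25% DMSO | schedule = 24 h compound exposure at 30 °C after 4 h pre-growth | measured by = OD at 615 nm | read-out basis = growth inhibition from lowered OD615 after 24 h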

[2] = S. cerevisiae growth inhibition in restrictive medium, OD615, pilot screen, restrictive growth control, yeast lifespan reduction project (AID 706;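 active means growth inhibition above a set limit, 3 SD over mean compound inhibition, in both replicates, cut at about 43% in these data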;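 further: modified DeaD lifespan yeast strain shifted to restrictive glucose medium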); conditions: OD615, 48 h, at 10 µM, active compounds read high
How it was run: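 Buffer or medium: CSMM-D glucose medium. Material: genetically modified Saccharomyces cerevisiae, DeaD replicative lifespan assay strain. Times: 48 h compound exposure at 30 °C. Measured by: optical density at 615 nm.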

[3] = doxorubicin toxicity protection in MRP-1 cells – H69AR cells, CellTiter-Glo, duplicate, MRP-1 activator project, pilot screen (AID 807); conditions: H69AR viability with doxorubicin, CellTiter-Glo luminescence; at 10 µM; active compounds read high;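 further: compound pretreatment 18-22 h then 72 h combined with doxorubicin; 0% = doxorubicin alone and 100% = vehicle without doxorubicin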
[4] = viability of HCT116 without oncogenic beta-catenin – human colon tumor cells, pilot screen (AID 823;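 active means cell viability at or below a set limit in both duplicate runs, the limit being the all-compound median minus 4 SD, cut at about 23% in these data, passing the limit was not always enough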;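 further: 0% = wells killed by 20 µM Hyamine and 100% = untreated DMSO cell wells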); conditions: HCT116 beta-catenin knockout viability, CellTiter-Glo, 60 h; at 10 µM; active compounds read low
[5] = viability of PTEN-null HCT116 cells – cell-based, HCT116 clonal line, CellTiter-Glo, pilot screen (AID 824;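 active means viability at or below 27.92% in each of two runs, the all-compound median minus 4 SD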;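 further: 0% = 20 µM Hyamine control and 100% = vehicle cell control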); conditions: HCT116 PTEN-deleted viability, 60 h, at 10 µM, active compounds read low
[6] = RAM pathway blockade in budding yeast – dse1pr::URA3 reporter, 5-FOA selection, pilot screen (AID 869;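 active means inhibition over a set limit, the all-compound mean plus 3 SD, in both replicate runs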;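 further: 0% = DMSO wells with no growth and 100% = 10 µM 1-NA-PP1 with full growth; RAM network block rescues cells from 5-FOA so hits raise OD615 growth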); conditions: S. cerevisiae dse1pr::URA3 5-FOA growth, OD615, 2 d; at 10 µM; active compounds read high; strain carries analog-sensitive mutant Cbk1 kinase
[7] = RAM signaling pathway blockade in yeast – S. cerevisiae, Pdr1DBD-CYC8 efflux-inhibited sensitized strain, primary screen (AID 1298;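 active means RAM network inhibition above 8.4% in each of two replicates, 3 SD over the compound average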;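 further: 0% = DMSO untreated cells without growth and 100% = 10 µM 1-NA-PP1 full growth; higher means more yeast growth rescued from 5-FOA killing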); conditions: S. cerevisiae cbk1-as DSE1-URA3 strain, 5-FOA growth OD615, 2 d; at 50 µM; active compounds read high

COc1ccc2c(c1)OC13CCN(C)CC1C2C(C(=O)c1ccc(F)cc1)C(=O)N3 (stereo unspecified)
inactive: growth inhibition [1] -25.9% | growth inhibition [2] -21.6% | viability increase [3] -4.02% | viability [4] 78.9% | viability [5] 81.4% | inhibition [6] 0.27% | RAM network inhibition [7] 0.97%

CN(C)S(=O)(=O)c1ccc(C(=O)Nc2nc(-c3cccs3)cs2)cc1
inactive: growth inhibition [1] -5.6% | growth inhibition [2] -13.7% | viability increase [3] -1.56% | viability [4] 49.8% | inhibition [6] 4.17% | RAM network inhibition [7] 5.01%
active: viability [5] 20%

O=C(c1cnccn1)N(c1ccccc1)C1(C(=O)NC2CCCCC2)CCCCC1
inactive: growth inhibition [1] -6.44% | growth inhibition [2] -1.08% | viability increase [3] -0.6% | viability [4] 96.9% | viability [5] 90.7% | inhibition [6] 1.06% | RAM network inhibition [7] 1.62%

CC(=O)c1ccc(OCC(O)CN2CCCC(C)C2)cc1 (stereo unspecified)
inactive: growth inhibition [1] 5.32% | growth inhibition [2] -4.29% | viability increase [3] -0.81% | viability [4] 99.3% | viability [5] 96.7% | inhibition [6] 1.98% | RAM network inhibition [7] 5.23%

O=C(CC1Sc2ncnn2C1=O)Nc1ccc(Br)cc1 (stereo unspecified)
inactive: growth inhibition [1] -5.64% | growth inhibition [2] -9.71% | viability increase [3] -1.23% | viability [4] 106% | viability [5] 100% | inhibition [6] 1.93% | RAM network inhibition [7] 5.71%

COc1ccc(C(=O)Nc2ccc(S(=O)(=O)Nc3cc(C)nc(C)n3)cc2)c(OC)c1
inactive: growth inhibition [1] 6.9% | growth inhibition [2] -0.365% | viability increase [3] 0.28% | viability [4] 98.6% | viability [5] 95.8% | inhibition [6] 1.77% | RAM network inhibition [7] 3.78%

Cc1ccc2oc3c(c(=O)c2c1)C(c1ccc(F)cc1)N(CCCN1CCOCC1)C3=O (stereo unspecified)
inactive: growth inhibition [1] -3.52% | growth inhibition [2] -0.585% | viability increase [3] -4.72% | viability [4] 91% | viability [5] 89.6% | inhibition [6] 0.595% | RAM network inhibition [7] 0.29%

CN(C)S(=O)(=O)Nc1ccc2c(c1)Cc1ccccc1-2
inactive: growth inhibition [1] -17.4% | growth inhibition [2] -9.69% | viability increase [3] -2.09% | viability [4] 92.3% | viability [5] 88.5% | inhibition [6] 1% | RAM network inhibition [7] 4.68%

COc1ccc(-c2c(C)oc3c(CN4CCCCC4C)c(O)ccc3c2=O)cc1OC (stereo unspecified)
inactive: growth inhibition [1] -13.7% | growth inhibition [2] -7.48% | viability increase [3] -9.18% | viability [4] 103% | viability [5] 97.5% | inhibition [6] 1.71% | RAM network inhibition [7] 4.01%

O=C(Cn1c(=O)oc2cc(S(=O)(=O)N3CCc4ccccc43)ccc21)NC1CCCC1
inactive: growth inhibition [1] -3.26% | growth inhibition [2] 2.94% | viability increase [3] -1.06% | viability [4] 78.8% | viability [5] 73.9% | inhibition [6] 2.91% | RAM network inhibition [7] 0.88%

CC1CCc2c(sc3nc(SCc4nc(-c5ccccc5)no4)n(C)c(=O)c23)C1 (stereo unspecified)
inactive: growth inhibition [1] -3.38% | growth inhibition [2] -5.98% | viability increase [3] 1.25% | viability [4] 94% | viability [5] 89% | inhibition [6] 2.21% | RAM network inhibition [7] 2.32%

O=C(c1cc(-c2ccccc2O)on1)N1CCCC1
inactive: growth inhibition [1] -4.15% | growth inhibition [2] -3.9% | viability increase [3] -4.17% | viability [4] 105% | viability [5] 90.7% | inhibition [6] 3.37% | RAM network inhibition [7] 6.42%

O=C(c1ccco1)c1cn[nH]c1-c1ccc(Cl)cc1O
inactive: growth inhibition [1] -6.04% | growth inhibition [2] -8.45% | viability increase [3] -2.19% | viability [4] 95.6% | viability [5] 83.4% | inhibition [6] 1.42% | RAM network inhibition [7] 0.57%

CCCCSc1nc2c(c(=O)n1CC)SC(C)C2 (stereo unspecified)
inactive: growth inhibition [1] -3.78% | growth inhibition [2] 5.58% | viability increase [3] -2.43% | viability [4] 87.3% | viability [5] 87.8% | inhibition [6] 0.125% | RAM network inhibition [7] 5.53%

Cc1cc(-c2nnco2)c(C)n1-c1ccc(F)cc1
inactive: growth inhibition [1] -8.75% | growth inhibition [2] -5.7% | viability increase [3] -2.15% | viability [4] 84.2% | viability [5] 85.3% | inhibition [6] 0.83% | RAM network inhibition [7] 4.69%

CC(C)Oc1ccc(N2CC(C(=O)Nc3ccc4c(c3)OCO4)CC2=O)cc1 (stereo unspecified)
inactive: growth inhibition [1] -13.3% | growth inhibition [2] -4.22% | viability increase [3] -0.37% | viability [4] 106% | viability [5] 99.5% | inhibition [6] 2.58% | RAM network inhibition [7] 4.96%

COc1nc(Nc2ccc3c(c2)OCO3)nc(OC)n1
inactive: growth inhibition [1] -22% | growth inhibition [2] -10.4% | viability increase [3] -2.8% | viability [4] 102% | viability [5] 93.6% | inhibition [6] 3.51% | RAM network inhibition [7] 4.7%

CCOC(=O)C1CCN(c2cc(=O)n(Cc3ccc(F)cc3)c(=O)[nH]2)CC1
inactive: growth inhibition [1] -11% | growth inhibition [2] -17.4% | viability increase [3] -0.81% | viability [4] 96.8% | viability [5] 88.5% | inhibition [6] 3.19% | RAM network inhibition [7] 5.11%

O=S(=O)(c1cccs1)N1CCCc2ccccc21
inactive: growth inhibition [1] -13.1% | growth inhibition [2] -18.4% | viability increase [3] -2.75% | viability [4] 83.5% | viability [5] 83.8% | inhibition [6] 1.71% | RAM network inhibition [7] 3.38%

O=S(=O)(c1ccccc1)n1ccc2ccccc21
inactive: growth inhibition [1] -3% | growth inhibition [2] 5.11% | viability increase [3] -5.11% | viability [4] 87.4% | viability [5] 89.1% | inhibition [6] 0.255% | RAM network inhibition [7] 6.25%

COc1ccc(OC)c2c1CC(C)(C)NC2=O
inactive: growth inhibition [1] 0.615% | growth inhibition [2] 7.13% | viability increase [3] -0.54% | viability [4] 88.3% | viability [5] 96.9% | inhibition [6] 1.83% | RAM network inhibition [7] 3.75%

Cc1cc(C2N=C(N)Nc3nc4ccccc4n32)c(C)n1-c1ccccc1Cl (stereo unspecified)
inactive: growth inhibition [1] -0.255% | growth inhibition [2] -33.7% | viability increase [3] -4.14% | inhibition [6] 2.92% | RAM network inhibition [7] 3.79%
active: viability [4] 9.19% | viability [5] 16.7%

COc1cc(C(=O)Nc2cc(-c3nc4cc(C)ccc4o3)ccc2C)cc(OC)c1OC
inactive: growth inhibition [1] 3.69% | growth inhibition [2] 8.25% | viability increase [3] -2.34% | viability [4] 97% | viability [5] 95.2% | inhibition [6] 0.43% | RAM network inhibition [7] -0.15%

CCOc1ccccc1C1C(C(=O)Nc2ccccc2OC)=C(C)Nc2nc(CCCO)nn21 (stereo unspecified)
inactive: growth inhibition [1] -20.1% | growth inhibition [2] -8.73% | viability increase [3] -3.55% | viability [4] 89.5% | viability [5] 88% | inhibition [6] 1.01% | RAM network inhibition [7] 4.4%

O=C(COc1ccc(Cl)cc1)OCC(=O)N1CCCC1
inactive: growth inhibition [1] -6.8% | growth inhibition [2] -26.8% | viability increase [3] -2.32% | viability [4] 94.5% | viability [5] 95.3% | inhibition [6] 1.44% | RAM network inhibition [7] 3.51%

CCCCC(CC)CNC(=O)CCS(=O)(=O)c1cccc2nsnc12 (stereo unspecified)
inactive: growth inhibition [1] -14.8% | growth inhibition [2] -21.5% | viability increase [3] -2.97% | viability [4] 85.7% | viability [5] 91.7% | inhibition [6] 3.19% | RAM network inhibition [7] 4.78%

O=C(Nc1ccccc1)OCCOc1ccccc1
inactive: growth inhibition [1] -9.16% | growth inhibition [2] 4.62% | viability increase [3] 2.54% | viability [4] 91.7% | viability [5] 100% | inhibition [6] 2.92% | RAM network inhibition [7] 1.95%

COC(=O)c1ccc(C2C(C(C)=O)=C(C)Nc3ncnn32)cc1 (stereo unspecified)
inactive: growth inhibition [1] -8.45% | growth inhibition [2] 9.82% | viability increase [3] -1.07% | viability [4] 108% | viability [5] 98.7% | inhibition [6] 1.9% | RAM network inhibition [7] 2.09%

Cc1cc(Cl)ccc1N=Cc1c(O)n(C)c(=O)n(C)c1=O
inactive: growth inhibition [1] 1.62% | growth inhibition [2] 1.2% | viability increase [3] 2.36% | viability [4] 106% | viability [5] 105% | inhibition [6] 0.11% | RAM network inhibition [7] -1.25%

COC(=O)c1ccc(CSc2nc3c(c(=O)n2-c2ccc(F)cc2)SCC3)o1
inactive: growth inhibition [1] -7.83% | growth inhibition [2] -16.6% | viability increase [3] -3.02% | viability [4] 83.7% | viability [5] 81.3% | inhibition [6] 1.3% | RAM network inhibition [7] 1.52%

O=C(COc1ccccc1)Nc1ccc(S(=O)(=O)N2CCCC2)cc1
inactive: growth inhibition [1] -12.9% | growth inhibition [2] -12.5% | viability increase [3] -1.84% | viability [4] 99.5% | viability [5] 88.7% | inhibition [6] 2.33% | RAM network inhibition [7] 2.76%

O=P(O)(CCc1ccncc1)CN1CCCCC1
inactive: growth inhibition [1] -9.59% | growth inhibition [2] -7.67% | viability increase [3] 2.46% | viability [4] 97.3% | viability [5] 101% | inhibition [6] 1.82% | RAM network inhibition [7] -0.01%

CCCCN1C(=O)/C(=C2\SC(N3CCCCC3)=NC2=O)c2ccccc21
inactive: growth inhibition [1] -4.39% | growth inhibition [2] 14.6% | viability increase [3] -2.31% | viability [4] 48.4% | viability [5] 45.8% | inhibition [6] 1.53% | RAM network inhibition [7] 3.38%
